These results are taken from ChEMBL document CHEMBL1142545, “1,3-Dialkyl-8-(hetero)aryl-9-OH-9-deazaxanthines as potent A2B adenosine receptor antagonists: design, synthesis, structure-affinity and structure-selectivity relationships” (Bioorg Med Chem, 2008).

Molecules are shown by their SMILES. In brackets after ≈: the same amount, converted by molar mass.

The test system of one data set is HeLa. Description: Selectivity index, ratio of Ki for human cloned adenosine A2A receptor expressed in human HeLa cells to Ki for human cloned adenosine A2B receptor expressed in HEK293 cells. In kind it is cell-based. An outline of the steps: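 SI is the ratio of Ki values. […] A1 in CHO cells: [3H]DPCPX 2 nM. A2A in HeLa cells: [3H]ZM241385 3 nM. A2B in HEK-293 cells: [3H]DPCPX 25 nM. A3 in HeLa cells: [3H]NECA 30 nM. Filtration and scintillation counting.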

A further data set addresses T1, Adenosine receptor A1 (Homo sapiens, UniProt P30542).
T1 sequence (P30542 whole entry): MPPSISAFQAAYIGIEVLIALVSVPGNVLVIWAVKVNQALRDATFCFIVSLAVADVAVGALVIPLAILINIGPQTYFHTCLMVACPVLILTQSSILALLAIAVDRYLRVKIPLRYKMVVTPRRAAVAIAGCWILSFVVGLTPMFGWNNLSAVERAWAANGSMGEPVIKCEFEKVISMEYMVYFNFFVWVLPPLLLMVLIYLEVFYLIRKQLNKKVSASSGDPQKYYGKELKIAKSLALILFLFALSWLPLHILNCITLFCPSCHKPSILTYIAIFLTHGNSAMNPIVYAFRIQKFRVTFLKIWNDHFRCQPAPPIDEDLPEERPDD
Kind of data set: Displacement of [3H]DPCPX from human cloned adenosine A1 receptor expressed in CHO cells. It is filed as cell-based.

For data set [1], the target named is T2, Adenosine receptor A2a (Homo sapiens, UniProt P29274). Kind of data set: Displacement of [3H]ZM241385 from human cloned adenosine A2A receptor expressed in human HeLa cells. It is filed as cell-based.
The target in another data set is T3, Adenosine receptor A2b (Homo sapiens, UniProt P29275).
T3 sequence (P29275 whole entry): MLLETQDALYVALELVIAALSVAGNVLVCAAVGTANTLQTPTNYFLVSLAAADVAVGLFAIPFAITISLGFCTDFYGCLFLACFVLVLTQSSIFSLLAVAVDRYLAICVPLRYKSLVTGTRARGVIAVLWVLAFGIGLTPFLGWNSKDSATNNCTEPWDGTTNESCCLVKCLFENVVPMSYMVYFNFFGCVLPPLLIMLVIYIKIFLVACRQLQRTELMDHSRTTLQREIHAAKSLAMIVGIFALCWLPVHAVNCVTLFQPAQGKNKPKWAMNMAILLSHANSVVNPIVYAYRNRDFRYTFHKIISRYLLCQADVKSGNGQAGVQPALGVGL
Kind of data set: Displacement of [3H]DPCPX from human cloned adenosine A2B receptor expressed in HEK293 cells. In kind it is cell-based. In general terms: Loss of bound radioactivity is the signal in a displacement assay; it reports binding, not function.

The target in data set [2] is T4, Adenosine receptor A3 (Homo sapiens, UniProt P0DMS8). Description: Displacement of [3H]NECA from human cloned adenosine A3 receptor expressed in human HeLa cells. It is filed as cell-based.
For data set [3], the target named is T4, Adenosine receptor A3. Kind of data set: Displacement of [3H]NECA from human cloned adenosine A3 receptor expressed in human HeLa cells at 1 uM. It is filed as cell-based.
Data set [4] has as its target T2, Adenosine receptor A2a. Description: Displacement of [3H]ZM241385 from human cloned adenosine A2A receptor expressed in human HeLa cells at 1 uM. It is filed as cell-based. In short, it runs like this:
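HeLa membranes (10 µg) in 50 mM Tris–HCl, 1 mM EDTA, 10 mM MgCl2, 2 U/mL adenosine deaminase, pH 7.4; 3 nM [3H]ZM241385, 25 °C; NECA for nonspecific binding; filtration with 4× ice-cold washes, scintillation counting; percent radioligand displacement at 1 µM.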

The nature of data set [5]: Methanol-water partition coefficient, log K by RP-HPLC. In kind it is physicochemical. An outline of the steps: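 Reverse-phase HPLC with water–methanol 40/60 (v/v) mobile phase at 1.0 ml/min; dead time from KI in methanol; retention times in minutes; log k from capacity factor taken as lipophilicity index.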
Data set [6] is described as follows: Solubility in 50 mM Tris/HCl buffer at pH 7.4 by turbidimetric method. It is filed as physicochemical. In short, it runs like this:
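DMSO stock added stepwise (about 14 additions) to 50 mM Tris/HCl pH 7.4 at room temperature, final DMSO below 5%; precipitation detected as UV absorbance rise at 600–800 nm; solubility limit from bilinear fit of absorbance versus DMSO.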

T2 sequence (P29274 whole entry): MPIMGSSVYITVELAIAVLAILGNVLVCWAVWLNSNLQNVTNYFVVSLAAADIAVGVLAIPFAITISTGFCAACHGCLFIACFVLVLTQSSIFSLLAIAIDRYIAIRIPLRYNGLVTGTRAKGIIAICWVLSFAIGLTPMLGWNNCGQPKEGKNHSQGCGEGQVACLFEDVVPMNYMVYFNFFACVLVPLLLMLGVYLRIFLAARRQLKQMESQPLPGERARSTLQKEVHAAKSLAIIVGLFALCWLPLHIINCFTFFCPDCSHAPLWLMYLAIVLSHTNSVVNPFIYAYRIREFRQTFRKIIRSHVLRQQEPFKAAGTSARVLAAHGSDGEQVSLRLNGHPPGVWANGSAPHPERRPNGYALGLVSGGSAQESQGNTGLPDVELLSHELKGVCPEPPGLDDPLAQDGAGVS
T4 sequence (P0DMS8 whole entry): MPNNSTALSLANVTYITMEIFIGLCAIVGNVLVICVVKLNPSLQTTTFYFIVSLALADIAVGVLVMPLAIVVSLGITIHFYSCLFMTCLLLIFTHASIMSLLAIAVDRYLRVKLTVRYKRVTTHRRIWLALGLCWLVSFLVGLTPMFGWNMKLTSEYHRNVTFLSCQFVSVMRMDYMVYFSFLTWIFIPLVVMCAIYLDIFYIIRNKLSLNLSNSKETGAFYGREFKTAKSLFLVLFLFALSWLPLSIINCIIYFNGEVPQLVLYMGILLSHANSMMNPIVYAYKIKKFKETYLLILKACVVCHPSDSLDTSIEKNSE

On to `CCCn1c(=O)c2[nH]c(-c3ccc(S(C)(=O)=O)cc3)c(O)c2n(CCC)c1=O`, for which, in the data set with HeLa, the Ratio Ki is 4.3. Besides, the inhibition constant Ki – broadly, the equilibrium dissociation constant of an inhibitor or competing ligand from its target – on Adenosine receptor A1 was 63 nM; at Adenosine receptor A2a [1], 28 nM; at Adenosine receptor A2b it was 6.5 nM; on Adenosine receptor A3 [2], 295 nM.
For the compound `CCCn1c(=O)c2[nH]c(-c3ccco3)c(O)c2n(CCC)c1=O`, the Ratio Ki in the data set with HeLa came out at 4.5. In addition, the Ki on Adenosine receptor A2a [1] was 104 nM; on Adenosine receptor A2b it was 23 nM.
In the same order, the values of `CCCn1c(=O)c2[nH]c(-c3ccc(C(=O)O)cc3)c(O)c2n(CCC)c1=O` are 2.8, 933 nM and 338 nM.
For `CCCn1c(=O)c2[nH]c(-c3ccc(OCC(=O)Nc4ccc(Br)cc4)cc3)cc2n(CCC)c1=O`, the Ratio Ki with HeLa came out at 14. Besides, the values for the Ki on Adenosine receptor A1 and at Adenosine receptor A3 [2] were 21 nM and 199 nM, respectively.
Turning to `CCCn1c(=O)c2[nH]c(-c3ccc(S(C)(=O)=O)cc3)c(O)c2n(C)c1=O`, in the data set with HeLa, the Ratio Ki was 7.3. In addition, the Ki at Adenosine receptor A1 stood at 240 nM; at Adenosine receptor A2a [1], 468 nM; on Adenosine receptor A2b, 64 nM. Also, at Adenosine receptor A3 [3], the inhibition (usually the drop in the measured response relative to a control, in per cent) came to 7%.
As for `CCCn1c(=O)c2c(cc(-c3ccc(OC)cc3)n2O)n(CCC)c1=O`, in the data set with HeLa, the Ratio Ki was 1.3. The Ki at Adenosine receptor A2a [1] turned out to be 631 nM; at Adenosine receptor A2b, 479 nM.
Taken in the same sequence, the figures for `Cn1c(=O)c2[nH]c(-c3ccccc3)c(O)c2n(C)c1=O` were 5.1, 1470 nM and 288 nM.
Taken in the same sequence, the figures for `Cc1ccc(-c2[nH]c3c(=O)n(C)c(=O)n(C)c3c2O)cc1` were 4.8, 2450 nM and 513 nM.
In the same order, the values of `Cn1c(=O)c2[nH]c(-c3ccccc3)cc2n(C)c1=O` are 2.6, 479 nM and 182 nM.
For the compound `CCCn1c(=O)c2[nH]c(-c3ccccc3)c(O)c2n(CCC)c1=O`, in the data set on HeLa, the Ratio Ki was found to be 0.93. Moreover, the Ki at Adenosine receptor A1 turned out to be 83 nM; at Adenosine receptor A2a [1], 50 nM; at Adenosine receptor A2b, 54 nM; at Adenosine receptor A3 [2], 182 nM.
For `CCCn1c(=O)c2c(cc(-c3ccccc3)n2O)n(CCC)c1=O`, the Ki at Adenosine receptor A1 is 25 nM; on Adenosine receptor A2b, 676 nM. The inhibition at Adenosine receptor A3 [3] was 30%; on Adenosine receptor A2a [4] it was 32%.
As to `CCCn1c(=O)c2[nH]c(-c3ccc(N)cc3)c(O)c2n(CCC)c1=O`, in the data set with HeLa, the Ratio Ki is 8.7. Moreover, the “log K” value in data set [5] was 0.96. In addition, the Ki came out at 166 nM on Adenosine receptor A2a [1] and 19 nM on Adenosine receptor A2b. For the same compound, the kinetic solubility (as a rule, the concentration staying in solution when a stock, usually in DMSO, is diluted into the medium) in data set [6] was found to be 30 µg/mL (≈ 87.6 µM).
In the same order, the values of `CCCn1c(=O)c2[nH]c(-c3ccc(OC)cc3)cc2n(CCC)c1=O` are 0.41, 0.71, 199 nM, 490 nM and 28 µg/mL (≈ 82 µM).
With `Cn1c(=O)c2c(cc(-c3ccccc3)n2O)n(C)c1=O`, at Adenosine receptor A2b, the inhibition constant Ki worked out at 1660 nM. Further, the inhibition on Adenosine receptor A2a [4] came to 12%.
On to `Cc1ccc(-c2cc3c([nH]2)c(=O)n(C)c(=O)n3C)cc1`, for which the Ratio Ki in the data set with HeLa turned out to be 0.28. The Ki is 126 nM at Adenosine receptor A2a [1] and 457 nM on Adenosine receptor A2b.
With `CCCn1c(=O)c2[nH]c(-c3ccc(C)cc3)cc2n(CCC)c1=O`, the Ratio Ki in the data set with HeLa amounted to 3.2. Also, the “log K” value in data set [5] is 0.97. The Ki at Adenosine receptor A2a [1] came to 631 nM; at Adenosine receptor A2b, 199 nM. The kinetic solubility in data set [6] stood at 6 µg/mL (≈ 18.4 µM).
In the same order, the values of `CCCn1c(=O)c2[nH]c(-c3ccc(C)cc3)c(O)c2n(CCC)c1=O` are 1, 0.83, 89 nM, 89 nM and 30 µg/mL (≈ 87.9 µM).
In the case of `CCCn1c(=O)c2[nH]c(-c3ccc(C(C)=O)cc3)c(O)c2n(CCC)c1=O`, in the data set on HeLa, the Ratio Ki is 4.6. Also, the Ki was determined as 324 nM at Adenosine receptor A2a [1] and 71 nM on Adenosine receptor A2b.
For `CCCn1c(=O)c2[nH]c(-c3ccc(O)cc3)c(O)c2n(CCC)c1=O`, the Ratio Ki in the data set with HeLa was 10.7. Besides, the Ki is 118 nM at Adenosine receptor A2a [1] and 11 nM at Adenosine receptor A2b.
Consider `CCCn1c(=O)c2[nH]c(-c3ccc(O)cc3)cc2n(CCC)c1=O`, for which, in the data set on HeLa, the Ratio Ki is 1.1. For the same compound, the Ki stood at 48 nM on Adenosine receptor A2a [1] and 44 nM at Adenosine receptor A2b.
In the same order, the values of `CCCn1c(=O)c2c(cc(-c3ccc(N)cc3)n2O)n(CCC)c1=O` are 1.5, 240 nM and 155 nM.
In the same order, the values of `CCCn1c(=O)c2[nH]c(-c3ccc([N+](=O)[O-])cc3)c(O)c2n(CCC)c1=O` are 2.9, 145 nM and 50 nM.
Taken in the same sequence, the figures for `Cn1c(=O)c2[nH]c(-c3ccc(S(C)(=O)=O)cc3)c(O)c2n(C)c1=O` were 10.2, 692 nM and 68 nM.
On Adenosine receptor A2b, `Cc1ccc(-c2cc3c(c(=O)n(C)c(=O)n3C)n2O)cc1` gave a Ki of 2240 nM. The same compound yielded an inhibition on Adenosine receptor A2a [4] of 8%.
For `CCCn1c(=O)c2[nH]c(-c3ccc(OCC(=O)N4CCN(Cc5ccccc5)CC4)cc3)cc2n(CCC)c1=O`, in the data set with HeLa, the Ratio Ki stood at 42. In addition, the Ki on Adenosine receptor A1 was found to be 43 nM. The compound further had an inhibition at Adenosine receptor A3 [3] of 5%. In [5], the “log K” value is 0.93. The compound also displayed a solubility (kinetic) in data set [6] of 2 µg/mL (≈ 3.68 µM).
For the compound `CCCn1c(=O)c2[nH]c(-c3ccccc3)cc2n(CCC)c1=O`, the Ratio Ki in the data set with HeLa was found to be 2.8. For the same compound, the Ki at Adenosine receptor A1 was 34 nM; on Adenosine receptor A2a [1], 646 nM; on Adenosine receptor A2b, 229 nM; at Adenosine receptor A3 [2], 96 nM.
Take `CCCn1c(=O)c2c(cc(-c3ccc(O)cc3)n2O)n(CCC)c1=O`: the Ratio Ki in the data set on HeLa is 0.89. Further, the inhibition constant (Ki) was 102 nM at Adenosine receptor A2a [1] and 115 nM at Adenosine receptor A2b.
In the same order, the values of `CCCn1c(=O)c2c(cc(-c3ccc(C)cc3)n2O)n(CCC)c1=O` are 0.66, 398 nM and 589 nM.
Turning to `CCCn1c(=O)c2[nH]c(-c3ccc(OC)cc3)c(O)c2n(CCC)c1=O`, the Ratio Ki with HeLa came to 6.2. In addition, the “log K” value in data set [5] stood at 0.51. The values for the Ki at Adenosine receptor A2a [1] and on Adenosine receptor A2b were 148 nM and 24 nM, respectively. Also, the kinetic solubility in data set [6] was found to be 120 µg/mL (≈ 336 µM).
Taken in the same sequence, the figures for `CCCn1c(=O)c2[nH]c(-c3ccc(N)cc3)cc2n(CCC)c1=O` were 18.2, 1.21, 162 nM, 8.9 nM and 6 µg/mL (≈ 18.4 µM).
In the case of `CCCn1c(=O)c2[nH]c(-c3ccco3)c(OS(=O)(=O)O)c2n(CCC)c1=O`, the Ratio Ki with HeLa stood at 11.7. Also, the Ki on Adenosine receptor A2a [1] was determined as 408 nM; on Adenosine receptor A2b it was 35 nM.
